# Experiments:
# MDA-MB-231 = test: Cytotoxicity against human MDA-MB-231 cells assessed as growth inhibition after 72 hrs by MTT assay; type: functional, cell-based; details: MDA-MB-231, 72 h
# Procedure, shortened: (§1)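 Cells grown in MEM with 10% FBS. About 4×10^3 cells/well were pre-incubated for 24 h at 37 °C in 5% CO₂, then exposed to compound at the indicated final concentrations for 72 h. MTT was added to 5 µg/mL final for 4 h at 37 °C. Formazan was dissolved in DMSO and read at 492 nm, with 630 nm as reference. IC50 is the mean of three determinations.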
# NCI-H460 = test: Cytotoxicity against human H460 cells assessed as growth inhibition after 72 hrs by MTT assay; type: functional, cell-based; details: NCI-H460, 72 h
# Procedure, shortened: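 Cells grown in MEM with 10% FBS. About 4×10^3 cells/well were pre-incubated for 24 h at 37 °C in 5% CO₂, then exposed to compound at the indicated final concentrations for 72 h. MTT was added to 5 µg/mL final for 4 h at 37 °C. IC50 is the mean of three determinations.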
# HT-29 = test: Cytotoxicity against human HT-29 cells assessed as growth inhibition after 72 hrs by MTT assay; type: functional, cell-based; details: HT-29, 72 h; procedure, shortened: as §1
# [1] = Cytotoxicity against human U87MG cells assessed as growth inhibition after 72 hrs by MTT assay; type: functional, cell-based, U-87MG ATCC; details: U-87 MG; procedure, shortened: as §1
# NCI-H1975 = test: Cytotoxicity against human NCI-H1975 cells assessed as growth inhibition after 72 hrs by MTT assay; type: functional, cell-based; details: NCI-H1975, 72 h; procedure, shortened: as §1
Compound,IC50 (MDA-MB-231) [µM],IC50 (NCI-H460; read-out: IC50) [µM],IC50 (NCI-H460; read-out: pIC50 (converted)) [µM],IC50 (HT-29) [µM],IC50 [1] [µM],IC50 (NCI-H1975) [µM]
Clc1cccc(Cl)c1Cn1cc(/C=N/Nc2nc(N3CCOCC3)c3sccc3n2)c2ccccc21,20.5,10.4,10.5,35.4,–,–
C(=N\Nc1nc(N2CCOCC2)c2sccc2n1)/c1nc2ccccc2n1Cc1ccccc1,21.3,25.6,25.7,1.08,–,–
CC(C)(O)c1cc2nc(N/N=C/c3cn(Cc4cccc(Cl)c4)c4ccccc34)nc(N3CCOCC3)c2s1,3.22,0.84,0.832,0.87,8.91,23.8
N#Cc1cccc(Cn2cc(/C=N/Nc3nc(N4CCOCC4)c4sccc4n3)c3ccccc32)c1,2,0.34,0.347,4.86,9.68,–
Clc1cccc(Cn2cc(/C=N/Nc3nc(N4CCOCC4)c4sccc4n3)c3ccccc32)c1,9.74,0.54,0.537,2.98,5.96,> 100
CC(C)(O)c1cc2nc(N/N=C/c3cn(Cc4cccc(C#N)c4)c4ccccc34)nc(N3CCOCC3)c2s1,5.61,0.36,0.363,1.39,6.64,–
CC(C)(O)c1cc2nc(N/N=C/c3cn(Cc4cccc(F)c4)c4ccccc34)nc(N3CCOCC3)c2s1,7.2,0.42,0.427,0.38,7.82,19.7
Clc1cccc(Cn2c(/C=N/Nc3nc(N4CCOCC4)c4sccc4n3)nc3ccccc32)c1Cl,> 100,37.1,37.2,6.46,–,–
Fc1ccc(Cn2cc(/C=N/Nc3nc(N4CCOCC4)c4sccc4n3)c3ccccc32)cc1,12.3,0.41,0.407,1.79,8.83,> 100
Fc1ccccc1Cn1cc(/C=N/Nc2nc(N3CCOCC3)c3sccc3n2)c2ccccc21,9.24,0.86,0.871,3.28,22.6,> 100
N#Cc1ccc(Cn2cc(/C=N/Nc3nc(N4CCOCC4)c4sccc4n3)c3ccccc32)cc1,> 100,1.62,1.62,25.5,–,–
Cc1ccc(Cn2cc(/C=N/Nc3nc(N4CCOCC4)c4sccc4n3)c3ccccc32)cc1,9.73,0.83,0.832,3.31,4.97,33.1
Clc1ccc(Cn2cc(/C=N/Nc3nc(N4CCOCC4)c4sccc4n3)c3ccccc32)c(Cl)c1,> 100,5.77,5.75,46.5,–,–
CC(C)(O)c1cc2nc(N/N=C/c3cn(Cc4ccc(F)cc4)c4ccccc34)nc(N3CCOCC3)c2s1,1.53,1.1,1.1,1.01,–,–
Clc1ccc(Cn2c(/C=N/Nc3nc(N4CCOCC4)c4sccc4n3)nc3ccccc32)cc1,13.9,2.6,2.63,0.77,13.4,–
CC(C)(O)c1cc2nc(NN)nc(N3CCOCC3)c2s1,> 100,29.7,–,56.2,–,–
C=CCc1cccc(/C=N/NC(=O)CN2CCN(Cc3ccccc3)CC2)c1O [PAC-1],6.11,3.57,–,0.97,–,–

Compound,IC50 (MDA-MB-231) [µM],IC50 (NCI-H460; read-out: IC50) [µM],IC50 (NCI-H460; read-out: pIC50 (converted)) [µM],IC50 (HT-29) [µM],IC50 [1] [µM],IC50 (NCI-H1975) [µM]
CC(C)(O)c1cc2nc(N/N=C/c3cn(Cc4ccc(C#N)cc4)c4ccccc34)nc(N3CCOCC3)c2s1,6.31,4.53,4.57,2.54,–,–
CC(C)(C)c1ccc(Cn2c(/C=N/Nc3nc(N4CCOCC4)c4sccc4n3)nc3ccccc32)cc1,8.17,3.62,3.63,4.18,–,–
CC(C)(C)c1ccc(Cn2cc(/C=N/Nc3nc(N4CCOCC4)c4sccc4n3)c3ccccc32)cc1,1.43,0.38,0.38,1.69,11.2,8
Clc1ccc(Cn2cc(/C=N/Nc3nc(N4CCOCC4)c4sccc4n3)c3ccccc32)cc1Cl,> 100,0.74,0.741,16.2,> 100,> 100
Clc1ccc(Cn2cc(/C=N/Nc3nc(N4CCOCC4)c4sccc4n3)c3ccccc32)cc1,2.7,0.36,0.355,5.76,15.6,–
CC(C)(O)c1cc2nc(N/N=C/c3cn(Cc4ccc(Cl)cc4)c4ccccc34)nc(N3CCOCC3)c2s1,5.14,0.55,0.55,0.87,7.43,33.8
Clc1ccccc1Cn1cc(/C=N/Nc2nc(N3CCOCC3)c3sccc3n2)c2ccccc21,> 100,3.98,3.98,> 100,–,–
CC(C)(O)c1cc2nc(N/N=C/c3cn(Cc4ccc(Cl)cc4Cl)c4ccccc34)nc(N3CCOCC3)c2s1,> 100,8.9,8.91,5.38,–,–
NNc1nc(N2CCOCC2)c2sccc2n1,63.8,42.2,–,23.4,–,–
Clc1ccccc1Cn1c(/C=N/Nc2nc(N3CCOCC3)c3sccc3n2)nc2ccccc21,> 100,79.4,79.4,0.4,–,–
CC(C)(O)c1cc2nc(N/N=C/c3cn(Cc4c(Cl)cccc4Cl)c4ccccc34)nc(N3CCOCC3)c2s1,62.1,4.03,4.07,3.36,–,–
COc1cc(/C=N/Nc2nc(N3CCOCC3)nc(N3CCOCC3)n2)cc(OC)c1O,> 100,9.2,–,20.2,–,–
CC(C)(O)c1cc2nc(N/N=C/c3cn(Cc4ccccc4F)c4ccccc34)nc(N3CCOCC3)c2s1,1.66,1.1,1.1,1.05,3.92,15.6
CC(C)(O)c1cc2nc(N/N=C/c3cn(Cc4cccc(Cl)c4Cl)c4ccccc34)nc(N3CCOCC3)c2s1,> 100,7.22,7.24,3.7,–,–
FC(F)(F)c1cccc(Cn2cc(/C=N/Nc3nc(N4CCOCC4)c4sccc4n3)c3ccccc32)c1,83.8,0.52,0.525,1.68,4.84,2.79
Clc1cccc(Cn2c(/C=N/Nc3nc(N4CCOCC4)c4sccc4n3)nc3ccccc32)c1,37.7,4.56,4.57,1.01,–,–
C(=N\Nc1nc(N2CCOCC2)c2sccc2n1)/c1cn(Cc2ccccc2)c2ccccc12,12.4,1.41,1.41,4.7,> 100,42.7

# — ChEMBL document CHEMBL2086281, “Design, synthesis and 3D-QSAR analysis of novel 2-hydrazinyl-4-morpholinothieno[3,2-d]pyrimidine derivatives as potential antitumor agents” (Eur J Med Chem, 2012)
